For data set [1], the target named is T1, Catechol O-methyltransferase (Homo sapiens, UniProt P21964).
T1 sequence (P21964 whole entry): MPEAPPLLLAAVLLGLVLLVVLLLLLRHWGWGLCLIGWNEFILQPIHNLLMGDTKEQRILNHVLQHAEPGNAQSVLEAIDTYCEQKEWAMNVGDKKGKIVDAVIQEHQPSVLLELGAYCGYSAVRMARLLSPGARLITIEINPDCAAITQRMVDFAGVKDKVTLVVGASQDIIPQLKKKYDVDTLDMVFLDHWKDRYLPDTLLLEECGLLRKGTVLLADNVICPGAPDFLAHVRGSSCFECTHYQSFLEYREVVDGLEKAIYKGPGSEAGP
The data set is described as follows: Inhibition of recombinant human C-terminal His6-tagged MB-COMT expressed in Bacmid using SAM/dopamine as substrate preincubated for 2 hrs followed by substrate addition measured after 25 mins by SAC TAMRA tracer-based fluorescence polarization assay.

The target in data set [2] is T1, Catechol O-methyltransferase. Nature of the data set: Inhibition of recombinant human C-terminal His6-tagged soluble COMT transfected in Escherichia coli BL21-Gold (DE3) using SAM/dopamine as substrate preincubated for 2 hrs followed by substrate addition measured after 25 mins by SAC TAMRA tracer-based fluorescence polarization assay.
The target in data set [3] is T2, Catechol O-methyltransferase (Rattus norvegicus, UniProt P22734).
T2 sequence (P22734 whole entry): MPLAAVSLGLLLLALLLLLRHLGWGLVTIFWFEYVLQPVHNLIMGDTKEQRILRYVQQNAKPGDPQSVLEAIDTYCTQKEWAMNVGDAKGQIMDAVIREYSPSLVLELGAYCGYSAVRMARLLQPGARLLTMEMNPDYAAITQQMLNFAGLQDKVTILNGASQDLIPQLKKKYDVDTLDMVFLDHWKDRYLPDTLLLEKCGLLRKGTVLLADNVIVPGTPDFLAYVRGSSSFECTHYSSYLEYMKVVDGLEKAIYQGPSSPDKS
The data set is described as follows: Inhibition of recombinant rat C-terminal His10-tagged MB-COMT transfected in Escherichia coli BL21-CodonPlus(DE3)-RIPL using SAM/dopamine as substrate preincubated for 2 hrs followed by substrate addition measured after 25 mins by SAC TAMRA tracer-based fluorescence polarization assay.

Data set [4] is described as follows: Plasma concentration in rat at 30 mg/kg, ip after 1 hr. It counts as ADME, organism-based. Summed up:
(§1)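 Rats dosed intraperitoneally at 30 or 100 mg/kg. Plasma and cerebrospinal fluid were sampled one hour after dosing, and drug concentrations were measured in each.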

Data set [5] in a line: Intrinsic clearance in rat hepatocytes. In kind it is ADME, cell-based, Hepatocyte. The conditions noted are these: read-out: CLH.
Data set [6] in a line: Volume of distribution in rat at 0.5 mg/kg, iv. In kind it is ADME, organism-based. The conditions noted are these: in vivo. Summed up: (§2)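 Rat PK after a single intravenous dose of 0.5 mg/kg given in DMSO. Plasma clearance, volume of distribution and half-life were derived from the plasma data.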
The nature of data set [7]: Intrinsic clearance in human hepatocytes. It counts as ADME, cell-based, Hepatocyte. The settings on record: read-out: CLH.
For data set [8], the system named is Rattus norvegicus. Nature of the data set: In vivo inhibition of MB-COMT in ip dosed rat assessed as increase in dihydroxyphenylacetic acid level in cerebrospinal fluid after 1 hr. It counts as functional, organism-based. Summed up: (§3)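 Rats were dosed intraperitoneally, and cerebrospinal fluid was collected one hour later. HVA and DOPAC levels were measured and compared with vehicle by ANOVA, with significance set at p<0.05.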

Data set [9] can be described thus: Plasma concentration in rat at 100 mg/kg, ip after 1 hr. In kind it is ADME, organism-based. In short, it runs like this:
as §1

In another data set the test system is Cerebrospinal fluid. The data set is described as follows: Drug uptake in rat cerebrospinal fluid at 30 mg/kg, ip after 1 hr. The settings on record: in vivo, BLD = below limit of detection. In kind it is ADME, organism-based. Summed up: as §1
The test system of data set [10] is Rattus norvegicus. Nature of the data set: In vivo inhibition of MB-COMT in ip dosed rat assessed as decrease in homovanillic acid level in cerebrospinal fluid after 1 hr. It counts as functional, organism-based. Summed up: as §3
The nature of data set [11]: Plasma clearance in rat at 0.5 mg/kg, iv. In kind it is ADME, organism-based. Summed up: as §2
A short description of data set [12]: Drug uptake in rat cerebrospinal fluid at 100 mg/kg, ip after 1 hr. It counts as ADME, organism-based. The settings on record: read-out: Drug uptake. In short, it runs like this:
as §1

A short description of data set [13]: Half life in rat at 0.5 mg/kg, iv. It counts as ADME, organism-based. The conditions noted are these: in vivo. Summed up:
as §2

pIC50: −log10 of the molar value.

As to `O=c1ccn(-c2cccc(-c3ccccc3)n2)cc1O`, the pIC50 in data set [1] is 6.89; in data set [2], 5.59.
As to `O=c1ccn(-c2cc(-c3ccncc3)ccn2)cc1O`, the pIC50 in data set [1] was 6.17.
With `O=c1ccn(-c2ccnc(-c3ccccc3)n2)cc1O`, the pIC50 was 6.15 in data set [1] and 5.69 in data set [2].
In the case of `O=c1ccn(-c2cc(-c3cccc(C(F)(F)F)n3)ccn2)cc1O`, the pIC50 in [1] was 7.08; in [3] it was 7.96.
As for `O=c1ccn(-c2cc(-c3cccnc3)ccn2)cc1O`, in data set [1], the pIC50 was 6.24.
For the compound `O=c1ccn(-c2ccnc(-c3ccccc3)c2)cc1O`, the negative-log IC50 (pIC50) in [1] is 6.34; in [2] it was 5.63.
Turning to `O=c1ccn(-c2cc(-c3ccccc3)ccn2)cc1O`, the concentration at 1 h came to 70 nM in data set [4], 3600 nM in [9] and 410 nM in data set [12]. Also, the CLint scaled in [5] came to 448 mL/min/kg; in data set [7], 74 mL/min/kg. In addition, the results for the pIC50 in data set [1], in data set [3] and in data set [2] were 7.40, 7.82 and 5.52, respectively. The compound also yielded a Vd in data set [6] of 1.9 L/kg. The inhibition result with Rattus norvegicus [8] and in the data set on Rattus norvegicus [10] was “Dose-dependent effect” in each case. Further, the Drug uptake result in the data set on Cerebrospinal fluid is listed as “BLD”. The compound also showed a clearance in data set [11] of 94 mL/min/kg. In [13], this compound gave a half-life of 24 min.
Take `O=c1ccn(-c2nccc3ccccc23)cc1O`: the pIC50 was 6.02 in [1] and 5.90 in data set [2].
As for `CC(C)(C)c1nc(-c2ccnc(-n3ccc(=O)c(O)c3)c2)cs1`, the negative logarithm of the IC50 (pIC50) was 7.00 in [1] and 7.82 in [3].
As to `O=c1ccn(-c2ncccc2-c2ccccc2)cc1O`, the pIC50 in data set [1] and in data set [2] was less than 5.30 throughout.
On to `O=c1ccn(-c2nccc(-c3ccccc3)c2F)cc1O`, for which the pIC50 in [1] was 7.26; in data set [2], 6.02.
Taken in the same sequence, the figures for `Cc1cn2nc(-n3ccc(=O)c(O)c3)ccc2n1` were less than 5.30 and 5.78.
`O=c1ccn(-c2cc(-c3cnn(Cc4ccccc4)c3)ccn2)cc1O`: the pIC50 in [1] is 7.31; in data set [3], 7.55.
Regarding `O=c1ccn(-c2cc(-c3ccccn3)ccn2)cc1O`, the pIC50 in data set [1] is 6.08.
As for `O=c1ccn(-c2cccc(-c3ccccc3)c2)cc1O`, the CLint scaled in [5] was found to be 583 mL/min/kg; in data set [7] it was 320 mL/min/kg. Also, the clearance in data set [11] is 58 mL/min/kg.
Turning to `O=c1ccn(-c2nc(-c3ccccn3)cs2)cc1O`, the pIC50 in data set [1] and in [2] was less than 5.30 in each case.
On to `O=c1ccn(-c2cc(-c3ccc(Cl)c(Cl)c3)ccn2)cc1O`, for which the negative-log IC50 (pIC50) in [1] is 7.46; in data set [3], 7.57. In data set [7], the CLint scaled was 292 mL/min/kg. The clearance in data set [11] was determined as 200 mL/min/kg.

Source of the values: ChEMBL document CHEMBL3797074, “Synthesis and optimization of N-heterocyclic pyridinones as catechol-O-methyltransferase (COMT) inhibitors” (Bioorg Med Chem Lett, 2016).
